According to PMC3014451 (Bioorganic & medicinal chemistry, 2010):
In brackets after ≈: the same amount, converted by molar mass.

How the values were obtained:
[1] = tested on: mutant G93A SOD1 aggregation in PC12 cells; experiment: Mutant SOD1-induced cytotoxicity protection assay; assay type: cell-based; conditions: maximum cell viability in cytotoxicity protection assay
ALS = ALS patients; ref v; cited from earlier work
[2] = Aqueous solubility screen in PBS; assay type: physicochemical; conditions: PBS with 1% DMSO
PBS stability = assay type: physicochemical; conditions: 5 μM, 37 °C
Outline: (§1)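 Samples were taken at 15 s, 10, 20, 40 and 60 min and precipitated with acetonitrile containing haloperidol as internal standard, then analysed by LC-MS/MS for analyte/internal standard peak-area ratio. The plasma ratio was divided by the PBS ratio at the same time point.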

Microsomal stability [3] = assay type: in vitro ADME; conditions: mouse, liver microsomes
Outline: (§2)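 Test compound at 5 μM, in duplicate, with liver microsomes (0.275 mg/mL protein) in 100 mM potassium phosphate, 3 mM MgCl2, 2 mM NADPH, pH 7.4, at 37 °C; a parallel control omits NADPH. Aliquots at 15 sec to 60 min quenched in acidified acetonitrile. Parent quantified by LC-MS/MS against haloperidol internal standard. k from 1/Y-weighted exponential fit; T1/2 = ln2/k.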

Microsomal stability [4] = assay type: in vitro ADME; conditions: human, liver microsomes, pH 7.4, CL’int, 37 °C, with NADPH
Outline: as §2

Mouse plasma stability = assay type: in vitro ADME
Outline: as §1

With `C[C@@H]1C[C@H]2O[C@@H]2/C=C\C=C\C(=O)Cc2c(Cl)c(O)cc(O)c2C(=O)O1` [radicicol] the “efficacy (cell viability)” value [1] was 85%.

In the case of `Nc1nc2ccc(OC(F)(F)F)cc2s1` [Riluzole], the “prolongation of patient life” value (ALS) is given as “two to three”.

For `Cc1cc(SCc2cc(=O)[nH][nH]2)c(Cl)cc1Cl` [compound 1, 5-((2,4-Dichloro-5-methylphenylthio)methyl)-1H-pyrazol-3(2H)-one], the solubility at 1 h [2] was 16.4 µg/mL (≈ 56.7 µM), the “PBS Amount Remaining at 60 min” value (PBS stability) was 100% and the CLint scaled at 5 μM (Microsomal stability [3]; pH 7.4, CL’int No NADPH, without NADPH) was 61.2 mL/min/kg. The CLint scaled at 5 μM (Microsomal stability [3]; pH 7.4, CL’int, 5 μM, 37 °C, with NADPH) was 292 mL/min/kg, the CLint scaled at 5 μM (Microsomal stability [4]) was 58.5 mL/min/kg and the “Recovery Plasma vs. PBS” value (Mouse plasma stability) was 91%.
